{"source": "ChEMBL document CHEMBL1153939", "about": "“Novel antagonists of serotonin-4 receptors: synthesis and biological evaluation of pyrrolothienopyrazines” (Bioorg Med Chem, 2009)", "key": {"[1]": {"biological_target": "5-hydroxytryptamine receptor 6 (Homo sapiens, UniProt P50406)", "sequence (P50406 whole entry)": "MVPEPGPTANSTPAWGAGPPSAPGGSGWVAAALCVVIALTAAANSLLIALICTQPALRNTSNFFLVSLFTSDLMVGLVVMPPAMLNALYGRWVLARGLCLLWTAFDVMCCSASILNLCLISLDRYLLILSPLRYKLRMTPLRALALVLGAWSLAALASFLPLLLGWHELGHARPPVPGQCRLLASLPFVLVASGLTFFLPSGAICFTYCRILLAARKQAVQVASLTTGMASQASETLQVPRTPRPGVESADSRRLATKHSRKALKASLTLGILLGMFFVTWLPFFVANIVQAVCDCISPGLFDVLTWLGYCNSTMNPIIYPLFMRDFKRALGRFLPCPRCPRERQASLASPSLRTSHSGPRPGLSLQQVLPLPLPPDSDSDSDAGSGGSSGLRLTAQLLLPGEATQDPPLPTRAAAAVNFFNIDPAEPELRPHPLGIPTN", "experiment": "Displacement of [3H]LSD form human recombinant 5HT6 receptor", "procedure,_shortened": "(§1)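 Membranes from sf9 cells expressing human 5-HT6 (14 µg/mL) or 5-HT7 (38 µg/mL) incubated 90 min at 27 °C with 2 nM [3H]LSD in 50 mM Tris-HCl containing 10 mM MgSO4 and 0.5 mM EDTA. Nonspecific binding defined with clozapine (10 and 250 µM).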"}, "[2]": {"biological_target": "5-hydroxytryptamine receptor 4 (Cavia porcellus) (UniProt O70528)", "sequence (O70528 whole entry)": "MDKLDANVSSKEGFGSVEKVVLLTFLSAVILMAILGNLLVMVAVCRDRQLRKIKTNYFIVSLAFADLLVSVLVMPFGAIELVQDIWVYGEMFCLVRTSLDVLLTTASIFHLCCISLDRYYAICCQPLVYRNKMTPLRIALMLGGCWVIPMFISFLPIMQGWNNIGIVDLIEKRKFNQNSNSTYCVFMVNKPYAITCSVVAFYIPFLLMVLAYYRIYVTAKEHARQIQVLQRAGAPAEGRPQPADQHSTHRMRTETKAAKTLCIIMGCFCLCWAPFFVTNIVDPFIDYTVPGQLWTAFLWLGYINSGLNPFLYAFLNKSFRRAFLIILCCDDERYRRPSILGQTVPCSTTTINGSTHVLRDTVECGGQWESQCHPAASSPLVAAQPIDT", "experiment": "Displacement of [3H]GR-113808 from 5HT4 receptor in guinea pig striatum membrane at 1 uM", "assay_type": "cell membranes", "procedure,_shortened": "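Guinea pig membranes (15 µg protein/mL) incubated 30 min at 37 °C with 0.6 nM [3H]GR113808 in 50 mM HEPES, pH 7.4, with fixed test concentrations. Nonspecific binding defined with 10 µM serotonin.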"}, "[3]": {"system": "Mus musculus", "experiment": "Antinociceptive activity against acetic acid-induced writhing in NMRI mouse assessed as number of stretches at 1 mg/kg, ip by writhing test", "assay_type": "functional", "details": "route intraperitoneal", "procedure,_shortened": "(§2)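 Groups of 8 male NMRI mice (20–24 g). Compound or reference given ip in saline (10 mL/kg) 15 min before ip 0.6% aqueous acetic acid (10 mL/kg). Stretches (back arching, pelvic rotation, hind-limb extension) counted over 10 min, beginning 10 min after acid. ANOVA + Fisher PLSD versus control.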"}, "[4]": {"biological_target": "T1, 5-hydroxytryptamine receptor 2C (Homo sapiens, UniProt P28335)", "T1 sequence (P28335 whole entry)": "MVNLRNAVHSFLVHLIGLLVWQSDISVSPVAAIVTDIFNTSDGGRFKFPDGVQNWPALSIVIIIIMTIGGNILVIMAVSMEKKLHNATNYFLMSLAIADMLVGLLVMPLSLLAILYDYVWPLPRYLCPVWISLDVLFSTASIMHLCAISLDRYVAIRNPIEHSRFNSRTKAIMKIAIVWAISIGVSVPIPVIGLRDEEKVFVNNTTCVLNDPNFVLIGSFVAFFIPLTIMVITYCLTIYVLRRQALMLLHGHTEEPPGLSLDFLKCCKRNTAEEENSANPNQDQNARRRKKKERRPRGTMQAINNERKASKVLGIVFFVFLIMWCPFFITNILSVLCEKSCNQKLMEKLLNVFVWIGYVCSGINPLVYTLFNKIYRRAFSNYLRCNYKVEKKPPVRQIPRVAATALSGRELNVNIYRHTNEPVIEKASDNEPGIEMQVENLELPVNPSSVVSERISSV", "experiment": "Displacement of [3H]mesulergine from human recombinant 5HT2C receptor"}, "[5]": {"biological_target": "5-hydroxytryptamine receptor 1B (Rattus norvegicus, UniProt P28564)", "sequence (P28564 whole entry)": "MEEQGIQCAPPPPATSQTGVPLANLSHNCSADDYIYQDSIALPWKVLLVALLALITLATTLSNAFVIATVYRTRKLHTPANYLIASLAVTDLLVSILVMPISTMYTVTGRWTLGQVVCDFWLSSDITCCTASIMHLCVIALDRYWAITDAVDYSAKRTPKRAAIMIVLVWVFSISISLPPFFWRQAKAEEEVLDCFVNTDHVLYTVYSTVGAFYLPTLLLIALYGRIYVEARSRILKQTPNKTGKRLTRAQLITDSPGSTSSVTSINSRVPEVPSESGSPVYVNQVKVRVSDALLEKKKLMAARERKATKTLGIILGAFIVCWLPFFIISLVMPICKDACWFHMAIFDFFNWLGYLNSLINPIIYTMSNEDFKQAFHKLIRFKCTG", "experiment": "Displacement of [3H]5OH-tryptamine form 5HT1B receptor in rat cerebral cortex", "assay_type": "tissue-based"}, "[6]": {"biological_target": "5-hydroxytryptamine receptor 2B (Homo sapiens, UniProt P41595)", "sequence (P41595 whole entry)": "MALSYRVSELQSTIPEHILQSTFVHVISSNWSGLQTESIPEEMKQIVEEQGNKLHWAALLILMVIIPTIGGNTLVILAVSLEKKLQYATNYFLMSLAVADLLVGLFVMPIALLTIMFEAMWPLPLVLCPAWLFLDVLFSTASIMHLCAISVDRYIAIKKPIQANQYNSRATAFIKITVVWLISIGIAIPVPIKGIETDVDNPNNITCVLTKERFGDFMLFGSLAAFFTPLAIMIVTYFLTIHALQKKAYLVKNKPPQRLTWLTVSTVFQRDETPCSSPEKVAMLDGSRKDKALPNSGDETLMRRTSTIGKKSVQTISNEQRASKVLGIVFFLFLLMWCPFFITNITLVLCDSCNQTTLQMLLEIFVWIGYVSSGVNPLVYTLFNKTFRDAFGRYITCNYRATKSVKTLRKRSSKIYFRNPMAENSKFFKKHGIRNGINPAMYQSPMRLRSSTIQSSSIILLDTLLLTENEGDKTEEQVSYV", "experiment": "Displacement of [3H]mesulergine from human recombinant 5HT2B receptor"}, "[7]": {"system": "Mus musculus", "experiment": "Antinociceptive activity against acetic acid-induced writhing in NMRI mouse assessed as number of stretches at 0.01 mg/kg, ip by writhing test", "assay_type": "functional", "details": "route intraperitoneal", "procedure,_shortened": "as §2"}, "[8]": {"biological_target": "5-hydroxytryptamine receptor 3A (Homo sapiens) (UniProt P46098)", "sequence (P46098 whole entry)": "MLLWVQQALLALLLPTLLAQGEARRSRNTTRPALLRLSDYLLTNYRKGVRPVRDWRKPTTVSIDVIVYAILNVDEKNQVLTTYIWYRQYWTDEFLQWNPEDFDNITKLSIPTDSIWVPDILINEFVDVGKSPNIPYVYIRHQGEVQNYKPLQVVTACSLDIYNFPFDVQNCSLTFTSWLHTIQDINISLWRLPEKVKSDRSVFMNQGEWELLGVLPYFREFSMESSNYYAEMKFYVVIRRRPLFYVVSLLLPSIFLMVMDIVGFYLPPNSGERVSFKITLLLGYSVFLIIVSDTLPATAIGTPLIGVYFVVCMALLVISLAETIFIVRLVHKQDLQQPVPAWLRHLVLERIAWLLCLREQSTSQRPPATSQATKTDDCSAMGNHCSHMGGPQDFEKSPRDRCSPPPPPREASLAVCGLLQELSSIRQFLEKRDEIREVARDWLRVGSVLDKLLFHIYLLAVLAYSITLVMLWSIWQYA", "experiment": "Antagonist activity at 5HT3 receptor in hybrid NG108-15 cells assessed as inhibition of 5HT-induced current treated 1 min prior to agonist treatment by electrophysiology", "assay_type": "functional, cell-based", "procedure,_shortened": "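NG108-15 cells grown in DMEM-HG with 5% FBS and HAT, then differentiated on polylysine glass with 2% DMSO for 48 h followed by ≥24 h with 1 mM dibutyryl-cAMP. Whole-cell recording at −60 mV in HEPES saline, pH 7.3, with a CsCl/CsMeSO3 pipette solution. 5-HT 50 µM applied by gravity every 2.5 min.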"}, "[9]": {"system": "Mus musculus", "experiment": "Toxicity in NMRI mouse assessed as spontaneous alteration performance ar 0.3 to 3 mg/kg, ip by Y-maze test", "assay_type": "organism-based", "parameters": "dose 0.3-3 mg/kg, route intraperitoneal", "details": "in vivo", "procedure,_shortened": "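Spontaneous alternation in male NMRI mice. Drug given ip in saline at 0.3, 1 and 3 mg/kg, 30 min before testing, with or without scopolamine 1 mg/kg. Four groups per dose: control, scopolamine, drug alone, drug+scopolamine. Alternation % = actual alternations/(total arm entries − 2) × 100. ANOVA plus Fisher PLSD.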"}, "[10]": {"system": "Mus musculus", "experiment": "Inhibition of scopolamine-induced immediate working memory deficit in NMRI mouse at 0.3 to 3 mg/kg, ip by Y-maze test", "assay_type": "functional, organism-based", "procedure,_shortened": "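Spontaneous alternation in male NMRI mice. Compound given ip in saline at 0.3, 1 and 3 mg/kg, 30 min before testing, alone or with scopolamine 1 mg/kg; four groups per dose (saline/saline, saline/scopolamine, compound/saline, compound/scopolamine). Alternation % = actual alternations / (total arm entries − 2) × 100.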"}, "[11]": {"biological_target": "Alpha-1D adrenergic receptor (Homo sapiens, UniProt P25100)", "sequence (P25100 whole entry)": "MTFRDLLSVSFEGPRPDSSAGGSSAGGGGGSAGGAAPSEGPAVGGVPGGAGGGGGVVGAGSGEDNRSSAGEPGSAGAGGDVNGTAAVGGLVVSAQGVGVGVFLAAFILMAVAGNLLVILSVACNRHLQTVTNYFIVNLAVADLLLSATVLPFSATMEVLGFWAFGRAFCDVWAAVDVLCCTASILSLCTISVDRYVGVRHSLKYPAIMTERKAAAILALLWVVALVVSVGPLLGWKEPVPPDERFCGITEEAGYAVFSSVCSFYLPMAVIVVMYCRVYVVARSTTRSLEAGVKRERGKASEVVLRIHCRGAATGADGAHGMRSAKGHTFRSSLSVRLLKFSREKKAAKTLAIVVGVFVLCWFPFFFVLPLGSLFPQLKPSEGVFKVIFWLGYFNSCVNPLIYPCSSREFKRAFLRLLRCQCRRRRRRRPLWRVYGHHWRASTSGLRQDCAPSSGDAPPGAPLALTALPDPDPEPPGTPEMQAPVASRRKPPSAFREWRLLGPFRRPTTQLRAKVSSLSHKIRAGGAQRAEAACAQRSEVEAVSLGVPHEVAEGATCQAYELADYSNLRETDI", "experiment": "Displacement of [3H]prazosin form human recombinant Alpha-1D adrenergic receptor"}, "[12]": {"system": "Mus musculus", "experiment": "Acute toxicity in NMRI mouse assessed as behavioral changes at subtoxic <1/4 dose of LD50, ip by CNS activity test", "assay_type": "organism-based, Central nervous system", "details": "in vivo", "procedure,_shortened": "(§3)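 Male NMRI mice (20–24 g) given ip drug in saline (10 mL/kg), groups of 4. Behavioural and neurological changes scored against controls by a standardized observation technique at 30 min, 3 h and 24 h post-dose. Approximate LD50 derived from deaths counted at 24 h.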"}, "[13]": {"biological_target": "5-hydroxytryptamine receptor 5A (Homo sapiens, UniProt P47898)", "sequence (P47898 whole entry)": "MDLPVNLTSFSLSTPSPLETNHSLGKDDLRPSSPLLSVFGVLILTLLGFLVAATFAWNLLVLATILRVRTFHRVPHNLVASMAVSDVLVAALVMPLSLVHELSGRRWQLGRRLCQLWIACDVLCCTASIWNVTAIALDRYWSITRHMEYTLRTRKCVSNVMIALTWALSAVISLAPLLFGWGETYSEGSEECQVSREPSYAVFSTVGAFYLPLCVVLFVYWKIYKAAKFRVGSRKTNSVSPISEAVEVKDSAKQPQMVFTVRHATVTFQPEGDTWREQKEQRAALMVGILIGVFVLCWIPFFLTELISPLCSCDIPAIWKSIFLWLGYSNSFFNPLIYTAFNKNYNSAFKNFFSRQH", "experiment": "Displacement of [3H]LSD form human recombinant 5HT5A receptor"}, "[14]": {"system": "Mus musculus", "experiment": "Acute toxicity in NMRI mouse assessed as induction of convulsions at 100 to 300 mg/kg, ip by CNS activity test", "assay_type": "organism-based, Central nervous system", "parameters": "dose 100-300 mg/kg, route intraperitoneal", "details": "in vivo", "procedure,_shortened": "as §3"}, "[15]": {"biological_target": "5-hydroxytryptamine receptor 2A (Homo sapiens, UniProt P28223)", "sequence (P28223 whole entry)": "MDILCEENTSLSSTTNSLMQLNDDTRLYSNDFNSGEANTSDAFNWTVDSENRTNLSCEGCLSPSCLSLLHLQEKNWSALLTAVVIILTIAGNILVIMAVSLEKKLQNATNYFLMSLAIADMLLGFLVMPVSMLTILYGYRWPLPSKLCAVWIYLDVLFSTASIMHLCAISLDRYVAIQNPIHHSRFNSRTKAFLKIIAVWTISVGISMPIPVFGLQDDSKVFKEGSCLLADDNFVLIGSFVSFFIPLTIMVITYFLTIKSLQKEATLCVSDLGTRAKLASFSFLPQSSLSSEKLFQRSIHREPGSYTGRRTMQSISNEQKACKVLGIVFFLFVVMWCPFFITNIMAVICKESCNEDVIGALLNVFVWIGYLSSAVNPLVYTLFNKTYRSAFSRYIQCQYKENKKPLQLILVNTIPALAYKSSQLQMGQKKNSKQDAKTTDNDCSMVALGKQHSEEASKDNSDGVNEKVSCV", "experiment": "Displacement of [3H]ketanserin form human recombinant 5HT2A receptor"}, "[16]": {"system": "Mus musculus", "experiment": "Analgesic activity in NMRI mouse assessed as reaction time taken to lick fore paw at 0.01 to 1 mg/kg, ip by hot plate test", "assay_type": "functional, organism-based", "procedure,_shortened": "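Male NMRI mice (20–24 g), 10 per group, each pre-screened twice on a 55 °C plate (response required within 4–12 s). Compound given ip in saline (10 mL/kg) at 0.01, 0.1 and 1 mg/kg. Time to forepaw licking recorded 15 and 30 min post-injection; 30 s cutoff. ANOVA + Fisher PLSD.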"}, "[17]": {"biological_target": "Alpha-1B adrenergic receptor (Homo sapiens, UniProt P35368)", "sequence (P35368 whole entry)": "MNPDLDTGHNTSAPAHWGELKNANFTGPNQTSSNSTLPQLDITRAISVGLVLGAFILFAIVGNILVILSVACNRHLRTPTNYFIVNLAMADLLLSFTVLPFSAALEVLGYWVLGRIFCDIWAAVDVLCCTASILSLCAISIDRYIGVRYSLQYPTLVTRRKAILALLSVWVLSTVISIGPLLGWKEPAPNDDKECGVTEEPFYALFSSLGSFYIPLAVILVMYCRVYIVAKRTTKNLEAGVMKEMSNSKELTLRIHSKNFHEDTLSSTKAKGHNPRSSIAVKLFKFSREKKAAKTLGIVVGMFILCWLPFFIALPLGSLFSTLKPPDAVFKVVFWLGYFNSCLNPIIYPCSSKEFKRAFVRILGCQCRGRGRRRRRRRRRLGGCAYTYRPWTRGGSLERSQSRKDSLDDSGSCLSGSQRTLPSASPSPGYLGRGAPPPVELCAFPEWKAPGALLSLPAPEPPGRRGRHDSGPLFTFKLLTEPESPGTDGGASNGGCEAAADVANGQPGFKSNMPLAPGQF", "experiment": "Displacement of [3H]prazosin form human recombinant Alpha-1B adrenergic receptor"}, "[18]": {"biological_target": "5-hydroxytryptamine receptor 4 (Mus musculus) (UniProt P97288)", "sequence (P97288 whole entry)": "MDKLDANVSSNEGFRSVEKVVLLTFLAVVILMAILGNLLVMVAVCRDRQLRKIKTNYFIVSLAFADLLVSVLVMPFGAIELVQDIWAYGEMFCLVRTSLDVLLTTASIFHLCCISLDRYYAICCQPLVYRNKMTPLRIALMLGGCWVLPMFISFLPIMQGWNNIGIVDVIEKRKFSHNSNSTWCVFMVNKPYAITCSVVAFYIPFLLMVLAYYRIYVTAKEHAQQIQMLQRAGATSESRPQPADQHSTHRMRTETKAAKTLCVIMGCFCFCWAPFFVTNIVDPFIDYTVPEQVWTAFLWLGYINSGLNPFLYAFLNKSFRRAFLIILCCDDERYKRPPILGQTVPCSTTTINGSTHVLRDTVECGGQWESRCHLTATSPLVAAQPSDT", "experiment": "Antagonist activity at mouse 5HT4a receptor expressed in african green monkey COS7 cells assessed as inhibition of 5HT-induced cAMP release relative to serotonin", "assay_type": "functional, cell-based", "parameters": "scale not given: the % may be the effect or the level left", "details": "COS-7", "procedure,_shortened": "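Antagonist mode on the same transfected COS-7 cells expressing mouse 5-HT4(a). Cells labelled with [3H]adenine, then incubated with 0.75 mM IBMX, 0.1 µM forskolin and test agents for 5 min at 37 °C; stopped with ice-cold 5% TCA. cAMP read as [3H]ATP→[3H]cAMP conversion after Dowex/alumina chromatography. Mean of four independent experiments.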"}, "[19]": {"biological_target": "5-hydroxytryptamine receptor 7 (Homo sapiens, UniProt P34969)", "sequence (P34969 whole entry)": "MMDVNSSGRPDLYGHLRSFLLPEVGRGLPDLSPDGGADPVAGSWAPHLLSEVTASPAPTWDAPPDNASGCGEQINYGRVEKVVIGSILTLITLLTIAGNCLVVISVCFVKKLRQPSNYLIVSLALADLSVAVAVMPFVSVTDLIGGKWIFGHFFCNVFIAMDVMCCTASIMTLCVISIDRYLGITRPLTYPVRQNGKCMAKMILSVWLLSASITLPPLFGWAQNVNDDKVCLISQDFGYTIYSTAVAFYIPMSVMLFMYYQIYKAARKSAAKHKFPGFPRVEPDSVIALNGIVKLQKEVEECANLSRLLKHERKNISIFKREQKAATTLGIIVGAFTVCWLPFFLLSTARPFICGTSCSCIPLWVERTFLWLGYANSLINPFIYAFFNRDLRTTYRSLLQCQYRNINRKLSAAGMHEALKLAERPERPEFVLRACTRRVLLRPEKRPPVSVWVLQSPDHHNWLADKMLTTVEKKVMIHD", "experiment": "Displacement of [3H]LSD form human recombinant 5HT7 receptor", "procedure,_shortened": "as §1"}}, "note": "Calls of active or inactive are those of the source.", "data": [{"smiles": "CCCN1CCC(COc2nc3scc(C)c3n3cccc23)CC1", "values": [{"measurement": "IC50", "setting": "[1]", "result": "> 10000", "unit": "nM"}, {"measurement": "inhibition", "setting": "[2]", "result": 100, "unit": "%"}, {"measurement": "Activity", "setting": "[3]", "result": 7.6}, {"measurement": "IC50", "setting": "[4]", "result": 72.4, "unit": "nM"}, {"measurement": "IC50", "setting": "[5]", "result": "> 10000", "unit": "nM"}, {"measurement": "IC50", "setting": "[6]", "result": 282, "unit": "nM"}, {"measurement": "Activity", "setting": "[7]", "result": 17.2}, {"measurement": "Activity", "setting": "[8]", "result": "inactive"}, {"measurement": "Activity", "setting": "[9]", "result": "Non-toxic"}, {"measurement": "Activity", "setting": "[10]", "result": "inactive"}, {"measurement": "IC50", "setting": "[11]", "result": 204, "unit": "nM"}, {"measurement": "Activity", "setting": "[12]", "result": "Toxic"}, {"measurement": "IC50", "setting": "[13]", "result": "> 10000", "unit": "nM"}, {"measurement": "Activity", "setting": "[14]", "result": "Toxic"}, {"measurement": "IC50", "setting": "[15]", "result": "> 10000", "unit": "nM"}, {"measurement": "Activity", "setting": "[16]", "result": "inactive"}, {"measurement": "IC50", "setting": "[17]", "result": 145, "unit": "nM"}, {"measurement": "Activity", "setting": "[18]", "result": 80, "unit": "%"}, {"measurement": "IC50", "setting": "[19]", "result": "> 1000", "unit": "nM"}]}]}
